Series [1] can be described thus: Partition coefficient, log P at pH 7.4. The class given is physicochemical. The conditions noted are these: octanol/water.
The subject of series [2] is Brain. Put plainly: Biodistribution in iv dosed rat brain after 30 mins. The note with it: in vivo, 0.5 h. The class given is ADME, organism-based. The essentials: (§1)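 [18F]-labeled tracer was given to rats under isoflurane anesthesia: 0.2 ml sterile water with 1 mg/mL BSA and 10–100 μCi, into the femoral vein. Three rats per group. Animals were killed by cervical dislocation under anesthesia at the stated time. Organs were removed, weighed and counted. Uptake was calculated as percent dose against a 1% aliquot of the injected dose counted alongside.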

In series [3] the test system is Brain. The series can be described thus: Biodistribution in iv dosed rat brain after 120 mins. The conditions noted are these: in vivo, 2 h. Type of series: ADME, organism-based. The essentials: as §1
For series [4], the target named is Sodium-dependent noradrenaline transporter (Homo sapiens, UniProt P23975). The series can be described thus: Displacement of [125I]iodonisoxetine from NET expressed in LLCPK1 cells. The class given is cell-based, LLC-PK1. The essentials:
(§2)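 Membrane homogenates from LLC-PK1 cells, each line overexpressing one transporter. Membranes (30–80 μg protein) in 50 mM Tris-HCl pH 7.4, 120 mM NaCl, 5 mM KCl, 0.1% BSA. Radioligands: 0.09 nM for SERT, 0.06 nM for DAT, 0.06 nM for NET. Competitor at 8–10 concentrations, 10⁻¹⁰ to 10⁻⁵ M. Incubated 1 hr at room temperature. Filtered on PEI-presoaked glass fiber and gamma counted. Ki from nonlinear regression, n = 3.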
A general note: In a radioligand displacement assay an active substance lowers the binding of a labelled ligand.

Series [5] concerns Nucleic Acid. The series can be described thus: Ratio of drug level in hypothalamus to cerebellum in rat after 30 mins. Type of series: ADME, tissue-based. The conditions noted are these: in vivo, 0.5 h. The essentials: (§3)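 Rats, 3 per group, given ¹⁸F tracer (10–100 μCi, 0.2 ml sterile water with 1 mg/mL BSA) into the femoral vein under isoflurane. Brain regions, including hypothalamus, striatum and cerebellum, dissected, weighed and counted. % dose/g calculated against a 1% diluted aliquot of the dose. Region/cerebellum ratio is region %dose/g divided by cerebellum %dose/g. SD of the ratio propagated from both means and SDs.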

The test system of series [6] is Nucleic Acid. The series can be described thus: Ratio of drug level in hypothalamus to cerebellum in rat after 120 mins. Type of series: ADME, tissue-based. The note with it: in vivo, 2 h. The essentials:
as §3

Series [7] deals with Sodium-dependent dopamine transporter (Homo sapiens, UniProt Q01959). The series can be described thus: Displacement of [125I]N-(3'-iodopropen-2'yl)-2-beta-carbomethoxy-3-beta-(4-chlorophenyl)tropane from DAT expressed in LLCPK1 cells. The class given is cell-based, LLC-PK1. The essentials: as §2
The target of series [8] is Sodium-dependent serotonin transporter (Homo sapiens, UniProt P31645). Put plainly: Displacement of [125I]5-iodo-2-[[2,2-[(dimethylamino)methyl]phenyl]thio]benzyl alcohol from SERT expressed in LLCPK1 cells. The class given is cell-based, LLC-PK1. The essentials:
as §2

A word on the logD: it is the decadic logarithm of the distribution of all forms, ionised or not, between an organic phase and buffer at a given pH. A higher logD goes with higher lipophilicity. As usually defined, the Ki is a dissociation constant, usually derived from enzyme kinetics or from competition with a known ligand. High values mean weaker binding, low ones tighter binding.

Some results are limits rather than exact numbers.

Sodium-dependent serotonin transporter, sequence (P31645 whole entry): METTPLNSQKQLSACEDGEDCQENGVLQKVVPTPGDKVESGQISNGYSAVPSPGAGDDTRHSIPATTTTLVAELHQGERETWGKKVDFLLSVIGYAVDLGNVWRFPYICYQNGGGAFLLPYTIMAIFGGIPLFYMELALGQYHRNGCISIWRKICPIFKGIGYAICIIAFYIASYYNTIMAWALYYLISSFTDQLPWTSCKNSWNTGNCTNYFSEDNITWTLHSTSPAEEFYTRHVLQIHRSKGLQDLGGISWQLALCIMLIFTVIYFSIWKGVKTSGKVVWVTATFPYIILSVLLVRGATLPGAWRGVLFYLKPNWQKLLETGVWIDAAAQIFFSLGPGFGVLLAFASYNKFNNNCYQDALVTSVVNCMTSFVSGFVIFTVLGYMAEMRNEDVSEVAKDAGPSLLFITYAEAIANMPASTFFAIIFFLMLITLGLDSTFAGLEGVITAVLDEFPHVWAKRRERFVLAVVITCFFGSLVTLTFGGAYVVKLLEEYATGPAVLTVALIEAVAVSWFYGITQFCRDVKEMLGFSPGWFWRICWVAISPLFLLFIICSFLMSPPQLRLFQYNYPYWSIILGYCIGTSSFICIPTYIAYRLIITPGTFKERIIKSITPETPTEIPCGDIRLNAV
Sodium-dependent dopamine transporter, sequence (Q01959 whole entry): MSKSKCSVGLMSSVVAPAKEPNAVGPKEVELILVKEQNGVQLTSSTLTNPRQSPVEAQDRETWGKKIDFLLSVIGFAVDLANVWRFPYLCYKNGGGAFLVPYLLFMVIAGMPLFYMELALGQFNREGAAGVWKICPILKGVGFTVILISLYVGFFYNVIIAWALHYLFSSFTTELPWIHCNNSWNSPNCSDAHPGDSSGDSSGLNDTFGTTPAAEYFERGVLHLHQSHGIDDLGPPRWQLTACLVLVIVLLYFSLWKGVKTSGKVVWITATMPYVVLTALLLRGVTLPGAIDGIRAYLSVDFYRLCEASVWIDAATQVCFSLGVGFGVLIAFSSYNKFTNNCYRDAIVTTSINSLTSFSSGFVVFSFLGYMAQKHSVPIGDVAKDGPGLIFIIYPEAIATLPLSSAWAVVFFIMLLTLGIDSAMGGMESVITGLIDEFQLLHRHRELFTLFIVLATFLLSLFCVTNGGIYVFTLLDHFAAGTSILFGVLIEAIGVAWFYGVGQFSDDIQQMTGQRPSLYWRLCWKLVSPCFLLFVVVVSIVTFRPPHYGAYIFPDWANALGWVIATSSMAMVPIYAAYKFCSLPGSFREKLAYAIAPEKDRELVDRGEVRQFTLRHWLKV
Sodium-dependent noradrenaline transporter, sequence (P23975 whole entry): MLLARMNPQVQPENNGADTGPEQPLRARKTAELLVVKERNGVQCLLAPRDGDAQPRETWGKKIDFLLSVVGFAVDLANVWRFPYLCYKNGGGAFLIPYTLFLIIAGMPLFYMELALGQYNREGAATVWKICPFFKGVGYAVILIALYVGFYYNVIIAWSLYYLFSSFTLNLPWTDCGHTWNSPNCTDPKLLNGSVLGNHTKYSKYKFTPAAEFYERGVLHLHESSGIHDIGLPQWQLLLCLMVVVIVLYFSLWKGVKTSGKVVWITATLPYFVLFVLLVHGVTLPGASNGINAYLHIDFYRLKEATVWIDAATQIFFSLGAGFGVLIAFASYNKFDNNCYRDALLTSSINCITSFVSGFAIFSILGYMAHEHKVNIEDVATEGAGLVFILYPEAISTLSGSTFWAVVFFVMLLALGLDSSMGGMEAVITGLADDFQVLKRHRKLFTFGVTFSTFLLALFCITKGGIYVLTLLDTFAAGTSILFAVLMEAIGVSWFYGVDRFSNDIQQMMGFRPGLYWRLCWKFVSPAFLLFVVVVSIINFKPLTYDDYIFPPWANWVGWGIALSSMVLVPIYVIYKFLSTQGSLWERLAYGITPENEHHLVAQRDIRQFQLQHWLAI

In series [1], `CN(C)Cc1cc(OCC[18F])ccc1Sc1ccc(Cl)cc1N` yielded a logD of 2.71.

Take `CN(C)Cc1cc(OCCCF)ccc1Sc1ccccc1N`: the Drug uptake in the series on Brain [2] is 1.23 %ID; in the series on Brain [3], 0.59 %ID. The Ki in series [4] was determined as 12 nM; in series [7], 299 nM; in series [8], 1.4 nM. Further, the Ratio in the series on Nucleic Acid [5] stood at 3.5; with Nucleic Acid [6] it was 7.67.

On to `CN(C)Cc1cc(OCCC[18F])ccc1Sc1ccc(Br)cc1N`, for which the logD in series [1] stood at 3.3.

`CN(C)Cc1cc(OCCCO)ccc1Sc1ccccc1N`: the Ki in series [4] was determined as 7 nM; in series [7], 443 nM; in series [8], 1.3 nM.

In the case of `CN(C)Cc1cc(OCCO)ccc1Sc1ccccc1N`, the Ki stood at 11 nM in series [4], 351 nM in series [7] and 1.1 nM in series [8].

Turning to `CN(C)Cc1cc(OCCCF)ccc1Sc1ccc(F)cc1N`, the Drug uptake in the series on Brain [2] is on record as 1.43 %ID; in the series with Brain [3] it was 1.32 %ID. Further, the Ki was 95 nM in series [4], greater than 1000 nM in series [7] and 0.95 nM in series [8]. Besides, the Ratio in the series on Nucleic Acid [5] is 2.66; in the series with Nucleic Acid [6] it was 4.36.

Take `CN(C)Cc1cc(O)ccc1Sc1ccccc1N`: the Ki is 33 nM in series [4], 659 nM in series [7] and 17 nM in series [8].

As for `CN(C)Cc1cc(OCCF)ccc1Sc1ccccc1N`, the Drug uptake is reported as 1.85 %ID in the series on Brain [2] and 0.63 %ID in the series with Brain [3]. Also, the results for the Ki in series [4], in series [7] and in series [8] were 7.5 nM, 340 nM and 0.25 nM, respectively. Further, the Ratio with Nucleic Acid [5] was 3.79; with Nucleic Acid [6] it was 7.83.

For `CN(C)Cc1cc(OCCC[18F])ccc1Sc1ccccc1N`, the logD in series [1] was found to be 2.54.

In the case of `COc1ccc(Sc2ccccc2N)c(CN(C)C)c1`, the Ki in series [4] turned out to be 14 nM; in series [7] it was 576 nM; in series [8] it was 5 nM.

`CN(C)Cc1cc(OCC[18F])ccc1Sc1ccc(F)cc1N` showed a logD in series [1] of 2.47.

On to `CN(C)Cc1cc(OCCC[18F])ccc1Sc1ccc(F)cc1N`, for which the logD in series [1] was 2.65.

Turning to `CN(C)Cc1cc(OCCO)ccc1Sc1ccc(F)cc1N`, the Ki was 56 nM in series [4], greater than 1000 nM in series [7] and 1.2 nM in series [8].

As to `CN(C)Cc1cc(OCCF)ccc1Sc1ccc(Br)cc1N`, the results for the Drug uptake in the series with Brain [2] and in the series on Brain [3] were 1.88 %ID and 2.16 %ID, respectively. Moreover, the Ki is 114 nM in series [4], greater than 1000 nM in series [7] and 0.05 nM in series [8]. Besides, the Ratio with Nucleic Acid [5] is given as 2.04; in the series on Nucleic Acid [6], 3.7.

On to `CN(C)Cc1cc(OCCF)ccc1Sc1ccc(F)cc1N`, for which the Drug uptake in the series with Brain [2] came to 2.23 %ID; in the series on Brain [3] it was 2.57 %ID. Further, the figures for the Ki in series [4], in series [7] and in series [8] were 37 nM, greater than 1000 nM and 0.1 nM, respectively. Moreover, the Ratio turned out to be 2.78 in the series with Nucleic Acid [5] and 4.34 with Nucleic Acid [6].

Turning to `CN(C)Cc1cc(OCCF)ccc1Sc1ccc(Cl)cc1N`, the Drug uptake in the series on Brain [2] was determined as 1.72 %ID; with Brain [3] it was 1.46 %ID. The Ki was found to be 97 nM in series [4], 847 nM in series [7] and 0.03 nM in series [8]. The Ratio with Nucleic Acid [5] was 2.36; with Nucleic Acid [6] it was 3.77.

For `CN(C)Cc1cc(OCCCO)ccc1Sc1ccc(Br)cc1N`, the Ki was 279 nM in series [4], greater than 1000 nM in series [7] and 0.21 nM in series [8].

Turning to `CN(C)Cc1cc(OCCCF)ccc1Sc1ccc(Br)cc1N`, the results for the Drug uptake in the series on Brain [2] and with Brain [3] were 1.12 %ID and 1.15 %ID, respectively. The Ki was greater than 1000 nM in series [4], greater than 1000 nM in series [7] and 0.15 nM in series [8]. Moreover, the results for the Ratio in the series on Nucleic Acid [5] and in the series with Nucleic Acid [6] were 1.93 and 4.17, respectively.

(Values after ChEMBL document CHEMBL1138354, “2-(2'-((dimethylamino)methyl)-4'-(fluoroalkoxy)-phenylthio)benzenamine derivatives as serotonin transporter imaging agents” (J Med Chem, 2007).)
